Assay results collected from several papers.
Target: Mitogen-activated protein kinase kinase kinase 11 (MAP3K11, Homo sapiens, UniProt Q16584)

Compound	effect on	method	tested at	remaining binding
N[C@H]1CCN(c2nccc(-c3cnn4ncccc34)n2)C1	binding		1 µM	85%
CNC(=O)[C@@H]1CC[C@@H](n2c(-c3ccc4cnccc4c3)nc3ccc(C(=O)NCc4cccc(C(N)=O)c4)cc32)C1	binding	competition with immobilised ligand	1 µM	100%
Cc1cnc(Nc2ccc(C(=O)N3CCC(N4CCCC4)CC3)cc2)nc1-c1cc2ccccc2s1	binding	competition with immobilised ligand	1 µM	13%
O=C(Nc1c[nH]nc1C(=O)NC1CCNCC1)c1cc(F)cc(F)c1	binding	competition with immobilised ligand	1 µM	99%
Nc1ncc2c(n1)-c1c([nH]c3ccc(C#CC4CC4)cc13)CCCC2	binding	competition with immobilised ligand	1 µM	97%
Cc1c(NC(=O)c2cc(C(N)=O)nc3cc(F)ccc23)c(C(F)(F)F)nn1Cc1ccc(C#N)cc1	cell-free assay	competition with immobilised ligand	1 µM	100%
CN(C)c1ncc(F)c(-c2cnn3ncccc23)n1	binding		1 µM	88%
FC(F)(F)Oc1cccc(-c2cnc3ccc(-c4ccncc4)nn23)c1	cell-free assay	competition with immobilised ligand	5 µM	95%
CN(c1nccc(-c2cnn3ncccc23)n1)C1CC1	binding		1 µM	100%
CN1CCN(c2cnc3c(C4CCN(C(=O)c5ccc(OC(F)(F)F)cc5N)CC4)ncnc3c2)CC1	cell-free assay	competition with immobilised ligand	1 µM	100%
CN(C)c1nccc(-c2cnc3ncccn23)n1	binding		1 µM	88%
C[C@@]1(Cc2ccc(C#N)cc2)C(=O)N(c2cc(Cl)cc(Cl)c2)c2ncc(C(=O)NC3(c4nc(C5CCC5)no4)CC3)n21	cell-free assay	competition with immobilised ligand	1 µM	100%
COc1cnc(Nc2cccc(S(N)(=O)=O)c2)nc1N1CCN(c2ccccc2)C(=O)C1	binding	competition with immobilised ligand	1 µM	100%
O=C(c1ccc(Nc2ncc(Cl)c(-c3cc4ccccc4s3)n2)cc1)N1CCC(N2CCCC2)CC1	binding	competition with immobilised ligand	1 µM	11%
O=c1nc(-c2ccccn2)sc2ccccc12	binding	competition with immobilised ligand	1 µM	100%
C[C@@H]1CCN(c2nccc(-c3cnn4ncccc34)n2)C1	binding		1 µM	100%
Cn1cc(Cl)c2c(Oc3c(F)cc(Nc4cc(Cl)nc(N)n4)cc3F)ccnc21	cell-free assay	competition with immobilised ligand	0.1 µM	100%
O=C(NCCCN1CCOCC1)c1ccc(Nc2nccc(-c3cc4ccccc4s3)n2)cc1	binding	competition with immobilised ligand	1 µM	39%
C[C@@H]1CN(c2cc(-c3nn(C)c4ccc(OC5(C)CC5)cc34)ncn2)C[C@H](C)O1	cell-free assay	competition with immobilised ligand	1 µM	100%
COc1ccnn2ncc(-c3ccnc(N(C)C)n3)c12	binding		1 µM	100%
